In ChEMBL document CHEMBL4351008, “Discovery of novel pyrimidine-based benzothiazole derivatives as potent cyclin-dependent kinase 2 inhibitors with anticancer activity” (Eur J Med Chem, 2019):

How the values were obtained:
Type in all cases: functional, cell-based
HeLa = assay: Antiproliferative activity against human HeLa cells incubated for 48 hrs by MTT assay
Procedure, shortened: (§1)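 Cells kept at 37 °C in humidified 5% CO2: MDA-MB-231, MCF-7, HeLa and HCT116 in RPMI-1640; PC-3 in DMEM/F12; both media had 10% FBS. Compounds came from 60 mM DMSO stocks diluted in medium. At 70–80% confluence, cells got fresh medium with compound for 48 h at 37 °C, with 0.1% DMSO as negative control. MTT (5 mg/mL stock) was added for 4 h, and formazan was dissolved in DMSO and read at 570 nm. % inhibition was taken relative to control, IC50 was fitted, and data are mean ± SD of three independent experiments in duplicate.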

MDA-MB-231 = assay: Antiproliferative activity against human MDA-MB-231 cells incubated for 48 hrs by MTT assay; details: MDA-MB-231, 48 h; procedure, shortened: as §1
PC-3 = assay: Antiproliferative activity against human PC3 cells incubated for 48 hrs by MTT assay; details: PC-3, 48 h; procedure, shortened: as §1
MCF7 = assay: Antiproliferative activity against human MCF7 cells incubated for 48 hrs by MTT assay; details: MCF7, 48 h; procedure, shortened: as §1
HCT-116 = assay: Antiproliferative activity against human HCT116 cells incubated for 48 hrs by MTT assay; details: HCT-116, 48 h; procedure, shortened: as §1

| SMILES | IC50 (HeLa) | IC50 (MDA-MB-231) | IC50 (PC-3) | IC50 (MCF7) | IC50 (HCT-116) |
| --- | --- | --- | --- | --- | --- |
| Cc1cnc(Nc2ccc(F)cc2)nc1Nc1nc2ccccc2s1 | > 50 µM | > 50 µM | > 50 µM | > 50 µM | > 50 µM |
| CS(=O)(=O)c1ccc(Nc2ncc(F)c(Nc3nc4ccc(F)cc4s3)n2)cc1 | > 50 µM | 8.9 µM | > 50 µM | > 50 µM | > 50 µM |
| COc1ccc2nc(Nc3nc(Nc4ccc(S(C)(=O)=O)cc4)ncc3F)sc2c1 | 25.4 µM | 4.74 µM | 1.27 µM | 5.85 µM | 2.63 µM |
| COc1ccc2nc(Nc3nc(Nc4ccc(S(N)(=O)=O)cc4)ncc3F)sc2c1 | 13 µM | 26.6 µM | > 50 µM | > 50 µM | 11.5 µM |
| COc1ccc(Nc2ncc(C)c(Nc3nc4ccccc4s3)n2)cc1 | > 50 µM | > 50 µM | > 50 µM | > 50 µM | > 50 µM |
| Cc1cnc(Nc2ccc(C(C)C)cc2)nc1Nc1nc2ccccc2s1 | > 50 µM | > 50 µM | > 50 µM | > 50 µM | > 50 µM |
| Cc1cnc(Nc2ccc(N3CCCCC3)cc2)nc1Nc1nc2ccccc2s1 | 4.34 µM | 37.2 µM | > 50 µM | > 50 µM | 18.7 µM |
| Cc1cnc(Nc2ccc(S(N)(=O)=O)cc2)nc1Nc1nc2ccc(F)cc2s1 | 3.46 µM | 7.58 µM | 6.98 µM | > 50 µM | 2.01 µM |
| NS(=O)(=O)c1ccc(Nc2ncc(F)c(Nc3nc4ccc(Cl)cc4s3)n2)cc1 | 8.77 µM | 2.79 µM | 1.43 µM | 8.34 µM | 8.62 µM |
| COc1ccc2nc(Nc3ccnc(Nc4ccc(S(C)(=O)=O)cc4)n3)sc2c1 | 4.13 µM | 32.7 µM | 2.7 µM | > 50 µM | 2.27 µM |
| Cc1cnc(Nc2ccc(Cl)cc2)nc1Nc1nc2ccccc2s1 | > 50 µM | > 50 µM | > 50 µM | > 50 µM | > 50 µM |
| Cc1ncc(-c2ccnc(Nc3ccc(S(C)(=O)=O)cc3)n2)n1C(C)C [AZD-5438] | 0.73 µM | 7.2 µM | 0.36 µM | 10.7 µM | 0.47 µM |
| Cc1cnc(Nc2ccc(S(C)(=O)=O)cc2)nc1Nc1nc2ccc(F)cc2s1 | > 50 µM | > 50 µM | > 50 µM | 3.26 µM | 24 µM |
| Cc1cnc(Nc2ccc([N+](=O)[O-])cc2)nc1Nc1nc2ccccc2s1 | 34.3 µM | 22.5 µM | > 50 µM | > 50 µM | 6.33 µM |
| CS(=O)(=O)c1ccc(Nc2nccc(Nc3nc4ccc(Cl)cc4s3)n2)cc1 | 1.4 µM | > 50 µM | > 50 µM | > 50 µM | 1.35 µM |
| COc1ccc2nc(Nc3nc(Nc4ccc(S(N)(=O)=O)cc4)ncc3C)sc2c1 | 36.7 µM | > 50 µM | > 50 µM | > 50 µM | 7.86 µM |
| COc1cccc(Nc2ncc(C)c(Nc3nc4ccccc4s3)n2)c1 | > 50 µM | > 50 µM | > 50 µM | > 50 µM | > 50 µM |
| CS(=O)(=O)c1ccc(Nc2ncc(F)c(Nc3nc4ccc(Cl)cc4s3)n2)cc1 | > 50 µM | 11.1 µM | > 50 µM | > 50 µM | 20.7 µM |
| Cc1ccc2nc(Nc3nc(Nc4ccc(S(C)(=O)=O)cc4)ncc3F)sc2c1 | 17.2 µM | 14.3 µM | > 50 µM | > 50 µM | 9.18 µM |
| Cc1cnc(Nc2cccc(F)c2)nc1Nc1nc2ccccc2s1 | 16.3 µM | > 50 µM | > 50 µM | > 50 µM | 27.8 µM |
| COc1ccc2nc(Nc3ccnc(Nc4ccc(S(N)(=O)=O)cc4)n3)sc2c1 | 1.73 µM | 6.24 µM | 3.03 µM | 11 µM | 1.48 µM |
